In the library only some 1.5% were active in any assay of this set; here they are far more common.
STAT1 inh = reduces IFN-gamma driven STAT1 reporter signal | NIH 3T3 STAT1-luciferase reporter, luminescence | inhibition, % at 5.5 µM | 200,000 tested, 0.35% active | AID 920;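 active means inhibition above a set limit, the mean inhibition across all tested compounds plus 3 SD, cut at about 34% in these data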;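 further: 0% = IFN-gamma with DMSO and 100% = IFN-gamma with 300 µM nifuroxazide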
Platelet DG rel = platelet dense granule release activity. human platelet-rich plasma, SFLLRN dense granule ATP release, luminescence. inhibition, %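 (compounds screened at 7.5 µM in platelet-rich plasma)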. 300,000 tested, 0.22% active. AID 1663;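 active means mean replicate score, as percent of positive control, at or above 50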
PPC-1+TRAIL kill = PPC-1 cancer cell killing with TRAIL present | PPC-1 cells + TRAIL, ATPLite viability luminescence | cell killing (% activity), % at 4 µM or 5 µM | 220,000 tested, 0.41% active;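 active means cell killing above 50% in the first pass at 4 µM, then a duplicate retest at 5 µM averaging 50% or more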;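 further: plate controls were cells with TRAIL plus DMSO for no effect and medium-only wells lacking cells for full effect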
STAT3 inh = STAT3 signaling inhibition; U3A cells, IL-6 STAT3-luciferase reporter, luminescence; host cell line lacks STAT1; inhibition, % at 5.5 µM; 190,000 tested, 0.89% active; AID 862;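 active means inhibition above the mean inhibition across all screened compounds plus 3 SD, cut at about 44% in these data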;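 further: 0% = DMSO only wells and 100% = 100 µM nifuroxazide control wells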
H9c2 TAG inh = inhibitors of triacylglycerol accumulation; H9c2 cells, Nile Red lipid (TAG) fluorescence; cells loaded with 200 µM oleic acid; inhibition, % at 12.5 µM; 230,000 tested, 0.66% active; AID 651582;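 active means pattern-corrected inhibition of lipid staining of at least 50% with the nuclear-stain viability signal not falling by more than 50%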;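 further: 0% = DMSO wells and 100% = triacsin C control wells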
Lipid droplet = modulators of hepatic lipid droplet formation | AML12 mouse hepatocytes, oleate lipid droplets, BODIPY imaging | inhibition, % at 6.5 µM | 240,000 tested, 0.4% active;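 active means lipid droplet intensity inhibited by at least 50%, with more than 500 cells counted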
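Assay system: AML12 mouse liver cells | Compound: 6.5 µM single-point dosing | Schedule: Overnight exposure | Technique: Fluorescence imaging, 20x objective, two fields per well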
Numbers without * were called inactive; · = no result shown.

SMILES | STAT1 inh | Platelet DG rel | PPC-1+TRAIL kill | STAT3 inh | H9c2 TAG inh | Lipid droplet
Cc1ccc(C(=O)O/N=C(\N)c2ccccn2)c(Cl)c1 | · | 75.9* | · | · | · | -0.2
COCCCNC(=O)C[C@H]1C[C@H](C(=O)N2CCCCC2)[C@@]2(CCc3ccccc3)c3[nH]c4ccc(Cl)cc4c3CCN2C1=O | · | · | · | · | 26.9 | ·
COCCn1c(C)cc(C2=NNC(=Nc3ccccc3F)SC2)c1C | 72.9* | 8.3 | 37.0 | 94.2* | 14.9 | ·
O=C(c1ccccc1)N1CCSc2sccc2C1=O | 37.2* | 4.9 | 16.6 | 50.3* | -3.0 | -7.4
CCOc1ccc(CCN2C(=S)N([C@@H](CC(C)C)CN3CCCC3CN3C(=S)NC[C@@H]3CC(C)C)C[C@@H]2CC(C)C)cc1 (stereo partly specified) | · | · | · | · | 45.4 | ·
CN(C)CCOc1ccc(-c2c(-c3ccccc3)sc3ccccc23)cc1 | · | · | · | · | 58.5* | ·
CCSCc1nnc(SCC(=O)Nc2nccs2)n1CC | 3.4 | 15.0 | -2.2 | 5.8 | 15.5 | -1.9
C[C@H](O)CNC(=O)c1[nH]cnc1C(=O)N[C@@H](C)c1ccccc1 | · | · | · | · | 4.5 | ·
COc1ccc(NC(=O)COC(=O)C2CCCN2C(=O)OC(C)(C)C)cc1Cl (stereo unspecified) | · | · | · | · | -0.5 | ·
C[C@@H]1CN([C@H](C)CO)C(=O)c2cc(Br)cnc2O[C@@H]1CN(C)C(=O)c1ccccc1 | · | · | · | · | -10.4 | ·
COc1ncnc2sc(-c3ccccc3)cc12 | -17.5 | 60.6* | -1.7 | 0.2 | · | ·
Oc1ccc(/C=N/NC(=S)N/N=C/c2ccc(O)cc2)cc1 | -25.1 | 114.7* | 22.7 | 9.1 | -2.1 | 0.4
O=C(NCc1ccccc1)c1cc(C2CCCN(C(=O)CCCc3ccccc3)C2)on1 (stereo unspecified) | · | · | · | · | 4.2 | ·
CCOc1ccc(OCc2cccc(C(=O)N3CCOCC3)c2)cc1 | 82.2* | -1.2 | 42.8 | 96.5* | · | -4.5
CCC[C@@H](CN[C@@H](CNC)C(C)C)NCCCCc1ccccc1 | · | 0.8 | · | · | 33.3 | -6.7
COc1ccc(/C=C/C(=O)c2cc(F)ccc2OC(=O)c2ccccc2)cc1OC | -25.9 | -1.7 | · | -28.2 | 80.4* | ·
CCOC(=O)c1ccc(NC(=O)c2nc[nH]c2C(=O)NCCNC(=O)c2[nH]cnc2C(=O)Nc2ccc(C(=O)OCC)cc2)cc1 | · | · | · | · | 135.0* | ·
O=C(Nc1cccc(Cl)c1)c1nc[nH]c1C(=O)NCCCCNC(=O)c1[nH]cnc1C(=O)Nc1cccc(Cl)c1 | · | · | · | · | 65.1* | ·
O=C(Nc1cccc(Cl)c1)c1nc[nH]c1C(=O)NCCN(CCNC(=O)c1[nH]cnc1C(=O)Nc1cccc(Cl)c1)CCNC(=O)c1[nH]cnc1C(=O)Nc1cccc(Cl)c1 | · | · | · | · | 74.6* | ·
CCOC(=O)C1(C)/C(=N/Nc2ccccc2OC)C(=O)C(=O)N1c1ccccc1 (stereo unspecified) | 4.8 | -1.0 | -3.8 | 14.1 | 2.5 | -0.7
CNC(=S)Nc1ccc(-c2nc3ccc(C)cc3s2)cc1 | 4.0 | 2.5 | 40.1 | 47.4* | 15.6 | -10.8
CCCCOC(=O)CCc1c(C)[nH]c(=O)c(C#N)c1C | -1.3 | 60.8* | -8.5 | 15.5 | · | ·
CN(CC(=O)Nc1ccccc1Br)C(=O)C(Cc1ccccc1)NC(=O)c1ccccc1 (stereo unspecified) | · | 59.1* | · | · | 12.6 | 0.4
O=C1NC(c2ccc3c(c2)OCO3)Nc2ccccc21 (stereo unspecified) | -15.4 | 10.7 | 70.9* | 12.5 | 4.0 | ·
COC(=O)CNC(=O)Cc1c(C)n(C(=O)c2ccc(Cl)cc2)c2ccc(OC)cc12 | · | -1.9 | · | · | 10.3 | -7.2
SMILES | STAT1 inh | Platelet DG rel | PPC-1+TRAIL kill | STAT3 inh | H9c2 TAG inh | Lipid droplet
c1ccc(-c2cc(-c3nc(-c4ccccn4)no3)c3ccccc3n2)cc1 | -3.6 | -1.7 | · | 26.1 | 20.3 | ·
CC(=NNC(=S)N1CCCCC1)c1cccc(C)n1 | · | · | · | · | 48.2 | ·
O=[N+]([O-])c1ccc(-c2cn3ccccc3n2)cc1 | · | 6.5 | · | · | 11.5 | ·
N=c1n(CC(=O)c2ccc(Br)s2)c2ccccc2n1Cc1ccccc1 | · | -8.7 | 2.8 | · | 53.0* | -24.5
CCC[C@@H](CNC)NC[C@H](Cc1ccccc1)NCCCCc1ccccc1 | · | 1.6 | · | · | 130.6* | -4.6
COc1ccccc1N1CCN(c2ccc3ccccc3n2)CC1 | · | 17.8 | · | · | · | -13.9
CCc1nc2c(OCC(=O)c3ccc(Cl)cc3Cl)cccn2c1N(C)C(=O)c1cccs1 | · | · | · | · | -6.5 | ·
COc1ccccc1CN(C)C[C@@H]1OCc2cnnn2CCCC(=O)N([C@H](C)CO)C[C@H]1C | · | · | · | · | -9.2 | ·
Cc1ccc(CN2CCC2(C)C(=O)NC2CCc3ccccc32)cc1 (stereo unspecified) | · | · | · | · | 2.4 | ·
COc1ccc(OCc2cccc(C(=O)Nn3cc([N+](=O)[O-])cn3)c2)cc1 | 87.5* | 0.8 | 37.0 | 49.1* | · | 9.1
Cc1cc(=O)[nH]c(SCC(=O)Nc2ccccc2C)n1 | -6.7 | -1.1 | -0.4 | 4.4 | 5.7 | -1.9
CCCc1cc(C(=O)N2CCCC(N3CCN(c4ccccc4F)CC3)C2)n(C)n1 (stereo unspecified) | · | 53.0* | · | · | 8.8 | 6.8
CCCCC(CC)C(=O)Nc1cc(C(=O)NCc2ccc(C)cc2)ccc1N1CCC2(CC1)CC(c1cccc(Br)c1)=NO2 (stereo unspecified) | · | · | · | · | 41.0 | ·
Cc1ccc(F)cc1C(=O)N1CCCCC1c1cc(C(=O)NC(C)C)no1 (stereo unspecified) | · | · | · | · | -6.0 | ·
COc1cc(OC)c2c(-c3ccccc3)cc(=O)oc2c1C(CCN1CCCC1)c1ccc2c(c1)OCO2 (stereo unspecified) | · | -1.4 | 14.3 | · | 40.1 | 34.1
COc1cccc(/C=N/Nc2nc(C)cc(=O)[nH]2)c1OC | · | 4.7 | · | · | · | 1.6
COc1ccc(C(=O)c2no[n+]([O-])c2C(=O)c2ccc(OC)cc2)cc1 | 16.8 | 2.4 | 19.4 | 11.0 | 54.2* | ·
Cc1nc2nc(-c3ccc(Cl)cc3)nn2c(C)c1Cl | 9.4 | 5.4 | -4.5 | -83.8 | · | ·
COc1cc(OC)c2c(-c3ccccc3)cc(=O)oc2c1C(CCN1CCCC(C)C1)c1ccc(N(C)C)cc1 (stereo unspecified) | · | 0.8 | 30.7 | · | 94.2* | 3.7
CN(C)c1ccc(/C=N/NC(=O)c2ccnn2C)cc1 | -26.0 | 73.0* | 22.5 | 21.1 | -2.5 | 0.2
COc1ccc(OC)c(CCNC(=O)C(C)n2nc(C)c3c(C)n(-c4ccccc4)nc3c2=O)c1 (stereo unspecified) | · | -7.3 | · | · | · | 42.4
O=C(NC(=O)c1ccccc1)Nc1ccccn1 | · | 81.6* | · | · | 7.9 | ·
Cc1csc(SCC(=O)Nc2sc3c(c2C#N)CCC3)n1 | -1.2 | 3.1 | 2.5 | -3.3 | 14.4 | ·
CCN(CC)CCNc1ccc(C)c2sc3ccc(O)cc3c(=O)c12 | · | · | · | · | 59.3* | ·
CCOC(=O)c1c(NC(=O)C2c3ccccc3Oc3ccccc32)sc(C(=O)N(CC)CC)c1C | 1.6 | -15.0 | 21.1 | -0.6 | 80.5* | ·
COc1cccc(C(=O)Nc2nnc(-c3cccs3)s2)c1 | -2.1 | 15.2 | 43.7 | 57.9* | 8.8 | -7.4
CN1CCN(S(=O)(=O)c2cccc(C(=O)N(C)CC(=O)Nc3ccc(Cl)c(Cl)c3)c2)CC1 | · | · | · | · | -16.0 | ·
